ChEMBL document CHEMBL3272294, “Antiviral activity of some beta-diketones. 1. Aryl alkyl diketones. In vitro activity against both RNA and DNA viruses” (1977)
Values after ≈ are worked out from the molar mass of the structure shown. Active and inactive are the calls of the source. The rule behind the calls is not given here.

Columns and labels:
Equine rhinovirus = assay: Antiviral activity against Equine rhinovirus assessed as inhibition of virus-induced cytopathic effect at 33 degC after 48 hrs by two-fold dilution method
Human alphaherpesvirus 2 [1] = assay: Antiviral activity against Herpes simplex virus 2 assessed as inhibition of virus-induced cytopathic effect at 37 degC after 72 hrs by two-fold dilution method; assay type: functional; settings: for MIC: Human alphaherpesvirus 2, 72 h
Procedure, shortened: (§1)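 Susceptible monolayers in stationary tubes were infected with 100 tissue culture infective doses and allowed to adsorb for 1 h. Compound was then added in M-199 with 5% inactivated fetal calf serum at 50–0.3 μg/mL in twofold dilutions, four tubes per dilution. Tubes were held at 37 °C and CPE was scored at 48 and 72 h. MIC is the lowest nontoxic level giving complete CPE inhibition, with toxicity read from uninfected parallel tubes.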

Human alphaherpesvirus 2 [2] = assay: Antiviral activity against Herpes simplex virus 2 Curtis assessed as inhibition of virus-induced cytopathic effect at 37 degC after 72 hrs by two-fold dilution method; assay type: functional; settings: Human alphaherpesvirus 2, Curtis
Procedure, shortened: as §1

Human alphaherpesvirus 1 [3] = assay: Antiviral activity against Herpes simplex virus 1 Sheely assessed as inhibition of virus-induced cytopathic effect at 37 degC after 72 hrs by two-fold dilution method; assay type: functional; settings: Human alphaherpesvirus 1, Sheely
Procedure, shortened: as §1

Influenza A virus [4] = assay: Antiviral activity against Influenza A2 virus Jap 170 infected in ferret trachea assessed as reduction in viral yield at 200 ug/ml after 3 days followed by compound-washout measured after 24 hrs by chick embryo-based hemagglutination titration method relative to control; assay type: functional; design: scale not given: the % may be the effect or the level left
Influenza A virus [5] = assay: Antiviral activity against Influenza A2 virus Jap 170 infected in ferret trachea assessed as reduction in viral yield at 100 ug/ml after 3 days followed by compound-washout measured after 24 hrs by chick embryo-based hemagglutination titration method relative to control; assay type: functional; design: scale not given: the % may be the effect or the level left
rhinovirus A2 = assay: Antiviral activity against Human rhinovirus 2 assessed as inhibition of virus-induced cytopathic effect at 37 degC after 72 hrs by two-fold dilution method; assay type: functional; settings: Rhinovirus A
[6] = Antiviral activity against Human rhinovirus 17 assessed as inhibition of virus-induced cytopathic effect at 37 degC after 72 hrs by two-fold dilution method; assay type: functional, Human rhinovirus B17; settings: Rhinovirus B
Human alphaherpesvirus 1 [7] = assay: Antiviral activity against Herpes simplex virus 1 assessed as inhibition of virus-induced cytopathic effect at 37 degC after 72 hrs by two-fold dilution method; assay type: functional; settings: Human alphaherpesvirus 1, 72 h
Procedure, shortened: as §1

[8] = system: unidentified influenza virus; assay: Antiviral activity against Parainfluenza virus assessed as inhibition of virus-induced cytopathic effect at 37 degC after 72 hrs by two-fold dilution method; assay type: functional
Procedure, shortened: as §1

[9] = system: Respiratory syncytial virus; assay: Antiviral activity against Respiratory syncytial virus assessed as inhibition of virus-induced cytopathic effect at 37 degC after 72 hrs by two-fold dilution method; assay type: functional; settings: human respiratory syncytial virus
Procedure, shortened: as §1

rhinovirus B14 = assay: Antiviral activity against Human rhinovirus 14 assessed as inhibition of virus-induced cytopathic effect at 37 degC after 72 hrs by two-fold dilution method; assay type: functional; settings: Rhinovirus B

CCC(=O)C(CCCCCCCc1ccc(O)cc1)C(=O)CC
MIC (Equine rhinovirus): 6 µg/mL (≈ 18.8 µM) | MIC (Human alphaherpesvirus 2 [1]): 6 µg/mL (≈ 18.8 µM)

CCC(=O)C(CCCCCCc1ccccc1)C(=O)CC
MIC (Equine rhinovirus): 6 µg/mL (≈ 20.8 µM)

CCC(=O)C(CC/C(=C/CCc1ccc2c(c1)OCO2)CC)C(=O)CC
MIC (Equine rhinovirus): 6 µg/mL (≈ 16.7 µM)

CC/C(=C\CCc1ccc2c(c1)OCO2)CCC(C(C)=O)C(C)=O
MIC (Equine rhinovirus): 6 µg/mL (≈ 18.2 µM)

CCC(=O)C(CCCCCCc1ccc(OC(C)=O)cc1)C(=O)CC
MIC (Equine rhinovirus): 6 µg/mL (≈ 17.3 µM)

CCC(=O)C(CCCCCCc1ccc(C)cc1)C(=O)CC
MIC (Equine rhinovirus): 6 µg/mL (≈ 19.8 µM)

O=c1[nH]c(=O)n([C@H]2C[C@H](O)[C@@H](CO)O2)cc1I [IDOXURIDINE]
MIC (Human alphaherpesvirus 2 [2]): 6 µg/mL (≈ 16.9 µM) | MIC (Human alphaherpesvirus 1 [3]): 6 µg/mL (≈ 16.9 µM)

Nc1ncnc2c1ncn2[C@@H]1O[C@H](CO)[C@@H](O)[C@@H]1O [VIDARABINE]
MIC (Human alphaherpesvirus 2 [2]): 12 µg/mL (≈ 44.9 µM) | MIC (Human alphaherpesvirus 1 [3]): 12 µg/mL (≈ 44.9 µM)

CC/C(=C\CCc1ccc2c(c1)OCO2)CCC1CCCC1=O (centres undefined)
MIC (Equine rhinovirus): 6 µg/mL (≈ 19.1 µM)

CCC(=O)C(CCCCCCc1ccccc1OC)C(=O)CC
MIC (Equine rhinovirus): 12 µg/mL (≈ 37.7 µM)

CCC(=O)C(CC/C=C/CCc1ccc(OC(F)(F)F)cc1)C(=O)CC
MIC (Equine rhinovirus): 6 µg/mL (≈ 16.2 µM)

CCC(=O)C(CC/C=C/CCc1cc(OC)c(OCc2ccccc2)c(OC)c1)C(=O)CC
MIC (Equine rhinovirus): 6 µg/mL (≈ 13.3 µM)

CCC(=O)C(CCCCCCc1cccc(O)c1)C(=O)CC
MIC (Equine rhinovirus): 6 µg/mL (≈ 19.7 µM)

CCC(=O)C(CCCCc1ccc(O)cc1)C(=O)CC
MIC (Equine rhinovirus): 6 µg/mL (≈ 21.7 µM) | MIC (Human alphaherpesvirus 2 [1]): 12 µg/mL (≈ 43.4 µM)

CCC(=O)C(CCCCCCCCCc1ccc(O)cc1)C(=O)CC
MIC (Human alphaherpesvirus 2 [1]): 6 µg/mL (≈ 17.3 µM)

CCOC(=O)C(CC/C(=C/CCc1ccc2c(c1)OCO2)CC)C(C)=O (centres undefined)
MIC (Equine rhinovirus): 6 µg/mL (≈ 16.6 µM)

CCC(=O)C(CCCCCCCCCCc1ccc(O)cc1)C(=O)CC
MIC (Equine rhinovirus): 12 µg/mL (≈ 33.3 µM) | MIC (Human alphaherpesvirus 2 [1]): 12 µg/mL (≈ 33.3 µM)

CCC(=O)C(CCCCCCc1ccc(OC(=O)c2cccc(C)c2)cc1)C(=O)CC
MIC (Equine rhinovirus): 3 µg/mL (≈ 7.1 µM)

CCC(=O)C(CCCCCCc1ccc(Cl)cc1OC)C(=O)CC
MIC (Equine rhinovirus): 3 µg/mL (≈ 8.5 µM)

CCC(=O)C(CC/C(=C/C=C/c1ccc2c(c1)OCO2)CC)C(=O)CC
MIC (Equine rhinovirus): 6 µg/mL (≈ 16.8 µM)

CCC(=O)C(CCCCCCc1ccc(OC(=O)c2ccccc2C)cc1)C(=O)CC
MIC (Equine rhinovirus): 6 µg/mL (≈ 14.2 µM)

CCC(=O)C(CCCCCCCCc1ccc(O)cc1)C(=O)CC
MIC (Equine rhinovirus): 3 µg/mL (≈ 9.02 µM) | MIC (Human alphaherpesvirus 2 [1]): 3 µg/mL (≈ 9.02 µM)

CCC(=O)C(CCCCCCc1ccc(OC(=O)c2cc(OC)c(OC)c(OC)c2)cc1)C(=O)CC
MIC (Equine rhinovirus): 6 µg/mL (≈ 12 µM)

CCC(=O)C(CCCCCCc1ccc(O)c(O)c1)C(=O)CC
MIC (Equine rhinovirus): 1.5 µg/mL (≈ 4.68 µM)

CCC(=O)C(CCCCCCc1ccc(Cl)cc1Cl)C(=O)CC
MIC (Equine rhinovirus): 3 µg/mL (≈ 8.4 µM)

CCC(=O)C(CCCc1ccc(O)cc1)C(=O)CC
inhibition (Human alphaherpesvirus 2 [1]): inactive

CCC(=O)C(CCCCCCc1ccc2c(c1)OCO2)C(=O)CC
MIC (Equine rhinovirus): 6 µg/mL (≈ 18 µM)

CCC(=O)C(CCCCCCc1ccc(O)cc1)C(=O)CC
MIC (Human alphaherpesvirus 2 [2]): 12 µg/mL (≈ 39.4 µM) | Activity (Influenza A virus [4]): 99.9% | MIC (Human alphaherpesvirus 1 [3]): 12 µg/mL (≈ 39.4 µM) | MIC (Equine rhinovirus): 3 µg/mL (≈ 9.85 µM) | Activity (Influenza A virus [5]): 94% | MIC (rhinovirus A2): 3 µg/mL (≈ 9.85 µM) | MIC [6]: 6 µg/mL (≈ 19.7 µM) | MIC (Human alphaherpesvirus 1 [7]): 12 µg/mL (≈ 39.4 µM) | MIC [8]: 3 µg/mL (≈ 9.85 µM) | MIC (Human alphaherpesvirus 2 [1]): 12 µg/mL (≈ 39.4 µM) | MIC [9]: 6 µg/mL (≈ 19.7 µM) | MIC (rhinovirus B14): 6 µg/mL (≈ 19.7 µM)

CCC(=O)C(CCCCCCc1ccc(OC(F)(F)F)cc1)C(=O)CC
MIC (Equine rhinovirus): 6 µg/mL (≈ 16.1 µM)

CCC(=O)C(CCCCCCc1ccc(Cl)cc1)C(=O)CC
MIC (Equine rhinovirus): 1.5 µg/mL (≈ 4.65 µM)

CCC(=O)C(CCCCCCc1ccc(OC(=O)c2cccc(OC)c2)cc1)C(=O)CC
MIC (Equine rhinovirus): 3 µg/mL (≈ 6.84 µM)

CCC(=O)C(CCCCCCc1ccccc1O)C(=O)CC
MIC (Equine rhinovirus): 6 µg/mL (≈ 19.7 µM)

CCCC(=O)C(CC/C(=C/CCc1ccc2c(c1)OCO2)CC)C(=O)OCC (centres undefined)
MIC (Equine rhinovirus): 12 µg/mL (≈ 30.9 µM)

CCC(=O)C(CC/C(=C/CCc1ccc(C(=O)OC)cc1)CC)C(=O)CC
MIC (Equine rhinovirus): 25 µg/mL (≈ 67.1 µM)

CCC(=O)C(CCCCCCc1ccc(OC(=O)c2ccc(C)cc2)cc1)C(=O)CC
MIC (Equine rhinovirus): 12 µg/mL (≈ 28.4 µM)

CCC(=O)C(CC/C=C/CCc1ccc2c(c1)OCO2)C(=O)CC
MIC (Equine rhinovirus): 3 µg/mL (≈ 9.08 µM)

CCC(=O)C(CC/C(=C/CCc1ccc2c(c1)OCO2)CC)C(C)=O (centres undefined)
MIC (Equine rhinovirus): 12 µg/mL (≈ 34.8 µM)

CCC(=O)C(CC/C(C)=C/CCc1ccc2c(c1)OCO2)C(=O)CC
MIC (Equine rhinovirus): 3 µg/mL (≈ 8.71 µM)

CCC(=O)C(CC/C=C/CCc1ccc(NC(C)=O)cc1)C(=O)CC
MIC (Equine rhinovirus): 12 µg/mL (≈ 34.9 µM)

CCC(=O)C(CCCCCCc1ccc(OC)cc1)C(=O)CC
MIC (Equine rhinovirus): 3 µg/mL (≈ 9.42 µM)

Nc1ccn([C@@H]2O[C@H](CO)[C@@H](O)[C@@H]2O)c(=O)n1 [CYTARABINE]
MIC (Human alphaherpesvirus 2 [2]): < 3 µg/mL | MIC (Human alphaherpesvirus 1 [3]): < 3 µg/mL

CCC(=O)C(CCC(CC)CCCc1ccc2c(c1)OCO2)C(=O)CC (centres undefined)
MIC (Equine rhinovirus): 3 µg/mL (≈ 8.32 µM)

CCC(=O)C(CCCCCCc1ccc(Cl)cc1O)C(=O)CC
MIC (Equine rhinovirus): 0.7 µg/mL (≈ 2.07 µM)

CCC(=O)C(CC/C=C/CCc1ccc(OCc2ccccc2)cc1)C(=O)CC
MIC (Equine rhinovirus): 3 µg/mL (≈ 7.64 µM)

CCC(=O)C(CCCCCc1ccc(O)cc1)C(=O)CC
MIC (Equine rhinovirus): 12 µg/mL (≈ 41.3 µM) | MIC (Human alphaherpesvirus 2 [1]): 12 µg/mL (≈ 41.3 µM)
